≈ marks a conversion by molar mass, not a printed value. Calls of active or inactive are those of the source. The calls are words filed in the database; no cut-off is given here.
Assays:
Candida albicans = assay: Antifungal activity against Candida albicans assessed as reduction in fungal growth incubated for overnight by serial dilution assay; assay type: functional
Procedure, shortened: (§1)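 MIC50 determined against five fungi (C. albicans, M. hiemalis, R. glutinis, S. pombe, W. anomalus), with nystatin as positive control. Values given in µg/mL; "–" means no inhibition under test conditions.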

Mucor hiemalis = assay: Antifungal activity against Mucor hiemalis assessed as reduction in fungal growth incubated for overnight by serial dilution assay; assay type: functional; procedure, shortened: as §1
Rhodotorula glutinis = assay: Antifungal activity against Rhodotorula glutinis assessed as reduction in fungal growth incubated for overnight by serial dilution assay; assay type: functional; procedure, shortened: as §1
[1] = system: Schizosaccharomyces pombe; assay: Antifungal activity against Schizosaccharomyces pombe assessed as reduction in fungal growth incubated for overnight by serial dilution assay; assay type: functional; procedure, shortened: as §1
Wickerhamomyces anomalus = assay: Antifungal activity against Wickerhamomyces anomalus assessed as reduction in fungal growth incubated for overnight by serial dilution assay; assay type: functional; procedure, shortened: as §1
Bacillus subtilis = assay: Antibacterial activity against Bacillus subtilis assessed as reduction in microbial growth incubated for overnight by serial dilution assay; assay type: functional
Procedure, shortened: (§2)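 MIC50 determined against Gram-positive and Gram-negative bacteria. Positive controls: oxytetracycline for most bacteria, ciprobay for A. baumannii, gentamycin for Ps. aeruginosa. Values given in µg/mL; "–" means no inhibition under test conditions.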

[2] = system: Chromobacterium violaceum; assay: Antibacterial activity against Chromobacterium violaceum assessed as reduction in microbial growth incubated for overnight by serial dilution assay; assay type: functional; procedure, shortened: as §2
Escherichia coli = assay: Antibacterial activity against Escherichia coli assessed as reduction in microbial growth incubated for overnight by serial dilution assay; assay type: functional; procedure, shortened: as §2
Staphylococcus aureus = assay: Antibacterial activity against Staphylococcus aureus assessed as reduction in microbial growth incubated for overnight by serial dilution assay; assay type: functional; procedure, shortened: as §2
Pseudomonas aeruginosa = assay: Antibacterial activity against Pseudomonas aeruginosa assessed as reduction in microbial growth incubated for overnight by serial dilution assay; assay type: functional, organism-based; procedure, shortened: as §2
[3] = (§3) Cytotoxicity against human KB-3-1 cells assessed as reduction in cell viability after 5 days by MTT assay; assay type: toxicity, cell-based; settings: human, KB-3-1 cells
Procedure, shortened: (§4)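 Cytotoxicity read by MTT method against mammalian cell lines (human endocervical adenocarcinoma KB 3.1, mouse fibroblast L929), with epothilone B as positive control. IC50 reported in µM.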

[4] = Cytotoxicity against mouse L929 cells assessed as reduction in cell viability after 5 days by MTT assay; assay type: toxicity, cell-based; procedure, shortened: as §4
KB 3-1 = assay: as §3; assay type: toxicity, cell-based; settings: kb 3-1; procedure, shortened: as §4
Acinetobacter baumannii = assay: Antibacterial activity against Acinetobacter baumannii assessed as reduction in microbial growth incubated for overnight by serial dilution assay

Molecule | MIC (Candida albicans) [µg/mL] | MIC (Mucor hiemalis) [µg/mL] | MIC (Rhodotorula glutinis) [µg/mL] | MIC [1] [µg/mL] | MIC (Bacillus subtilis) [µg/mL] | MIC (Staphylococcus aureus) [µg/mL] | MIC (Wickerhamomyces anomalus; Hansenula anomala) [µg/mL] | Activity [2] | Activity (Escherichia coli) | Activity (Pseudomonas aeruginosa) | IC50 at 5 days [3] [µM] | IC50 at 5 days [4] [µM] | other results
NYSTATIN | 16.6 | 8.3 | 2.1 | 4.2 |  |  |  |  |  |  |  |  | MIC (Wickerhamomyces anomalus): 8.3 µg/mL
CN(C)[C@@H]1C(O)=C(C(N)=O)C(=O)[C@@]2(O)C(O)=C3C(=O)c4c(O)cccc4[C@@](C)(O)[C@H]3[C@H](O)[C@@H]12 [OXYTETRACYCLINE] |  |  |  |  | 16.6 | 0.83 |  |  |  |  |  |  | MIC [2]: 0.83 µg/mL; MIC (Escherichia coli): 3.3 µg/mL
CN1C(=O)C23SSC4c5ccccc5O[C@]41C(=O)N2O[C@]1(C[C@H](O)[C@H](O)CC1=O)[C@H]3O (stereo partly specified) |  | 33.3 (≈ 71.4 µM) | 66.6 (≈ 143 µM) | 66.6 (≈ 143 µM) | 33.3 | 33.3 | 66.6 (≈ 143 µM) | inactive | inactive | inactive | 54 | 58 | Activity (Candida albicans): inactive
GENTAMICIN |  |  |  |  |  |  |  |  |  |  |  |  | MIC (Pseudomonas aeruginosa): 0.42 µg/mL
CN1C(=O)C23SSSC4c5ccccc5O[C@]41C(=O)N2O[C@]1(C[C@H](O)[C@H](O)CC1=O)[C@H]3O (stereo partly specified) | 66.6 (≈ 134 µM) | 66.6 (≈ 134 µM) | 66.6 (≈ 134 µM) | 66.6 (≈ 134 µM) | 66.6 |  | 33.3 (≈ 66.8 µM) | inactive | inactive | inactive |  | 50 | Activity (Staphylococcus aureus): inactive; IC50 (KB 3-1): Non-Toxic
C/C(=C\c1csc(C)n1)[C@@H]1C[C@@H]2O[C@@H]2CCC[C@H](C)[C@H](O)[C@@H](C)C(=O)C(C)(C)[C@H](O)CC(=O)O1 |  |  |  |  |  |  |  |  |  |  | 4e-05 | 0.00052 | 
CSC1c2ccccc2O[C@]12C(=O)N1O[C@]3(CCC=CC3=O)[C@@H](O)C1(SC)C(=O)N2C (stereo partly specified) |  |  |  |  | 66.6 | 66.6 |  | inactive | inactive | inactive | 15 | 5 | Activity (Candida albicans): inactive; Activity (Mucor hiemalis): inactive; Activity (Rhodotorula glutinis): inactive; Activity [1]: inactive; Activity (Wickerhamomyces anomalus): inactive
CN1C(=O)C23SSC4c5ccccc5O[C@]41C(=O)N2O[C@]1(C[C@H](O)C=CC1=O)[C@H]3O (stereo partly specified) | 66.6 (≈ 149 µM) | 8 (≈ 17.8 µM) | 33.3 (≈ 74.3 µM) | 66.6 (≈ 149 µM) | 16.6 | 8.3 | 33.3 (≈ 74.3 µM) |  | inactive | inactive | 49 | 42 | MIC [2]: 16.6 µg/mL
O=C(O)c1cn(C2CC2)c2cc(N3CCNCC3)c(F)cc2c1=O [CIPROFLOXACIN] |  |  |  |  |  |  |  |  |  |  |  |  | MIC (Acinetobacter baumannii): 0.53 µg/mL
